Drawing on ChEMBL document CHEMBL1142529, this text covers fold change (FC) for 35 molecules.

In test [1] the target is T1, Quinolone resistance protein NorA (Staphylococcus aureus) (UniProt P0A0J7).
T1 sequence (whole entry): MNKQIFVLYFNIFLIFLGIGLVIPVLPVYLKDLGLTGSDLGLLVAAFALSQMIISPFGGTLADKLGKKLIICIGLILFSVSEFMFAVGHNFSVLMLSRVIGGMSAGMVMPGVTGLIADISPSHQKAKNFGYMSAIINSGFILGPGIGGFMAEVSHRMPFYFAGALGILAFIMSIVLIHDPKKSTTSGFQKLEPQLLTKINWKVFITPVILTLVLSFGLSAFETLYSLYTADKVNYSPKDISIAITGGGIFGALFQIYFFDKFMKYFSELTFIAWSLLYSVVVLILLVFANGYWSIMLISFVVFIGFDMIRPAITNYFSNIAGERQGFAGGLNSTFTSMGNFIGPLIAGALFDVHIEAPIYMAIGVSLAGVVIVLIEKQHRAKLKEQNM
Put plainly: Inhibition of NorA efflux pump in Staphylococcus aureus 1199B assessed as fold reduction of ciprofloxacin MIC at 3.12 ug/ml. A digest of the protocol: (§1)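 Broth checkerboard synergy in Mueller–Hinton broth with twofold serial dilutions. Each candidate EPI was run at seven concentrations (100–1.56 µg/mL) against ciprofloxacin at 10 concentrations (16–0.03 µg/mL). Incubation was 18 h at 37 °C, and growth was scored visually. The fold drop in ciprofloxacin MIC was read at the stated EPI concentration.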

Test [2] concerns the target T1, Quinolone resistance protein NorA (Staphylococcus aureus). Put plainly: Inhibition of NorA efflux pump in Staphylococcus aureus 1199 assessed as fold reduction of ciprofloxacin MIC at 3.12 ug/ml. A digest of the protocol: as §1
Test [3] has the same target. Put plainly: Inhibition of NorA efflux pump in Staphylococcus aureus 1199B assessed as fold reduction of ciprofloxacin MIC at 12.5 ug/ml. A digest of the protocol:
as §1

For test [4] the target is unchanged. Put plainly: Inhibition of NorA efflux pump in Staphylococcus aureus 1199 assessed as fold reduction of ciprofloxacin MIC at 12.5 ug/ml. A digest of the protocol: as §1
For test [5] the target is unchanged. Briefly: Inhibition of NorA efflux pump in Staphylococcus aureus 1199B assessed as fold reduction of ciprofloxacin MIC at 25 ug/ml. A digest of the protocol: as §1
For test [6] the target is unchanged. Put plainly: Inhibition of NorA efflux pump in Staphylococcus aureus 1199 assessed as fold reduction of ciprofloxacin MIC at 25 ug/ml. A digest of the protocol:
as §1

Test [7] shares this target. Put plainly: Inhibition of NorA efflux pump in Staphylococcus aureus 1199B assessed as fold reduction of ciprofloxacin MIC at >100 ug/ml.
The target is the same in test [8]. Put plainly: Inhibition of NorA efflux pump in Staphylococcus aureus 1199 assessed as fold reduction of ciprofloxacin MIC at >100 ug/ml. A digest of the protocol: as §1
For test [9] the target is unchanged. Briefly: Inhibition of NorA efflux pump in Staphylococcus aureus 1199B assessed as fold reduction of ciprofloxacin MIC at 6.25 ug/ml. A digest of the protocol: as §1
Test [10] shares this target. Briefly: Inhibition of NorA efflux pump in Staphylococcus aureus 1199 assessed as fold reduction of ciprofloxacin MIC at 6.25 ug/ml. A digest of the protocol:
as §1

For test [11] the target is unchanged. Put plainly: Inhibition of NorA efflux pump in Staphylococcus aureus 1199B assessed as fold reduction of ciprofloxacin MIC at 100 ug/ml. A digest of the protocol: as §1
Test [12] shares this target. Put plainly: Inhibition of NorA efflux pump in Staphylococcus aureus 1199 assessed as fold reduction of ciprofloxacin MIC at 100 ug/ml. A digest of the protocol:
as §1

The target is the same in test [13]. Put plainly: Inhibition of NorA efflux pump in Staphylococcus aureus 1199B assessed as fold reduction of ciprofloxacin MIC at 1.5 ug/ml. A digest of the protocol: as §1
For test [14] the target is unchanged. Put plainly: Inhibition of NorA efflux pump in Staphylococcus aureus 1199 assessed as fold reduction of ciprofloxacin MIC at 1.5 ug/ml. A digest of the protocol:
as §1

In the case of `O=C(/C=C/C=C/c1ccc2c(c1)OCO2)Nc1ccc(NC(=O)c2ccccc2)cc1`, the fold change (FC) in test [1] stood at 2; in test [2], 0.

On to `O=C(/C=C/C=C/c1ccc2c(c1)OCO2)NCC(O)c1ccccc1` (stereo not given), for which the fold change (FC) in [3] stood at 2; in test [4], 0.

Take `CC(C)c1cc2c(c(O)c1O)[C@@]1(C(=O)O)CCCC(C)(C)[C@@H]1CC2`: the fold change (FC) in [5] and in [6] was 2 each time.

In the case of `O=C(/C=C/C=C/c1ccc2c(c1)OCO2)Nc1ccc2c(c1)OCO2`, the fold change (FC) in test [7] and in test [8] was 0 in each case.

Regarding `CC(=O)Nc1ccc(NC(=O)/C=C/C=C/c2ccc3c(c2)OCO3)cc1`, the fold change (FC) turned out to be 4 in [5], 2 in test [9], 2 in test [6] and 0 in test [10].

In the case of `O=C(/C=C/C=C/c1ccc2c(c1)OCO2)Nc1ccc(C(=O)Nc2ccccc2)cc1`, the fold change (FC) in test [5] is 4; in test [1], 2; in test [6], 0; in test [2], 0.

For `COC(=O)[C@H]1[C@H]2C[C@@H]3c4[nH]c5cc(OC)ccc5c4CCN3C[C@H]2C[C@@H](OC(=O)c2cc(OC)c(OC)c(OC)c2)[C@@H]1OC`, the fold change (FC) amounted to 4 in test [5] and 2 in [6].

As for `CC(C)CNC(=O)CCCCc1ccc2c(c1)OCO2`, the fold change (FC) in test [7] and in [8] was 0 each time.

With `CCCCNC(=O)/C=C/C=C/c1ccc2c(c1)OCO2`, the fold change (FC) in [11] and in test [12] was 0 each time.

`CC(C)CNC(=O)/C=C/C=C/c1ccc2c(c1)OCO2`: the fold change (FC) in [5] was determined as 2; in test [6] it was 0.

For `Cc1ccccc1NC(=O)/C=C/C=C/c1ccc2c(c1)OCO2`, the fold change (FC) in test [7] and in test [8] was 0 in each case.

With `CC(C)NC(=O)/C=C/C=C/c1ccc2c(c1)OCO2`, the results for the fold change (FC) in test [5] and in [6] were 2 and 0, respectively.

Turning to `CC[C@@H](CO)NC(=O)/C=C/C=C/c1ccc2c(c1)OCO2`, the fold change (FC) in [5] was 2; in test [6], 0.

`O=C(CCCCc1ccc2c(c1)OCO2)Nc1ccc(C(=O)Nc2ccccc2)cc1`: the fold change (FC) in test [7] and in [8] was 0 each time.

Consider `N#Cc1ccc(NC(=O)/C=C/C=C/c2ccc3c(c2)OCO3)cc1`, for which the fold change (FC) in test [5] came to 2; in test [6], 0.

For `O=C(/C=C/C=C/c1ccc2c(c1)OCO2)Nc1ccccc1CO`, the fold change (FC) turned out to be 2 in test [5] and 0 in [6].

Consider `CCN(CC)C(=O)/C=C/C=C/c1ccc2c(c1)OCO2`, for which the fold change (FC) in [5] came out at 2; in test [6] it was 0.

Take `N#Cc1cccc(NC(=O)/C=C/C=C/c2ccc3c(c2)OCO3)c1`: the fold change (FC) is 4 in test [9], 2 in test [13], 0 in [10] and 0 in test [14].

As to `NC(=O)c1ccc(NC(=O)/C=C/C=C/c2ccc3c(c2)OCO3)cc1`, the figures for the fold change (FC) in test [5] and in [6] were 2 and 0, respectively.

For `O=C(/C=C/C=C/c1ccc2c(c1)OCO2)Nc1nc2ccccc2s1`, the fold change (FC) in test [9] and in [10] was 2 in each case.

`CC[C@H](CO)NC(=O)/C=C/C=C/c1ccc2c(c1)OCO2`: the fold change (FC) in [7] and in test [8] was 0 each time.

As to `COc1ccc(NC(=O)/C=C/C=C/c2ccc3c(c2)OCO3)cc1`, the fold change (FC) in [7] and in test [8] was 0 throughout.

Turning to `O=C(/C=C/C=C/c1ccc2c(c1)OCO2)Nc1ccc(CO)cc1`, the fold change (FC) in [9] turned out to be 2; in [10] it was 0.

As to `CCCNC(=O)/C=C/C=C/c1ccc2c(c1)OCO2`, the fold change (FC) in test [7] and in test [8] was 0 in each case.

`N#CCc1ccc(NC(=O)/C=C/C=C/c2ccc3c(c2)OCO3)cc1`: the figures for the fold change (FC) in test [5] and in test [6] were 2 and 0, respectively.

As for `CC(=O)Nc1cccc(NC(=O)/C=C/C=C/c2ccc3c(c2)OCO3)c1`, the fold change (FC) in [3] is 4; in test [9] it was 2; in test [4], 2; in [10] it was 0.

As for `O=C(/C=C/C=C/c1ccc2c(c1)OCO2)Nc1ccccc1`, the fold change (FC) in test [3] and in test [4] was 2 in each case.

Turning to `CC(C)N(C(=O)/C=C/C=C/c1ccc2c(c1)OCO2)C(C)C`, the fold change (FC) in [5] and in [6] was 2 each time.

On to `N#Cc1cccc(NC(=O)CCCCc2ccc3c(c2)OCO3)c1`, for which the fold change (FC) in [7] and in test [8] was 0 each time.

`O=C(/C=C/C=C/c1ccc2c(c1)OCO2)Nc1cccc(CO)c1`: the fold change (FC) in test [5] turned out to be 2; in [6], 0.

For `CN1CCN(C(=O)/C=C/C=C/c2ccc3c(c2)OCO3)CC1`, the fold change (FC) came out at 2 in [5] and 0 in test [6].

As for `N#CCc1ccccc1NC(=O)/C=C/C=C/c1ccc2c(c1)OCO2`, the fold change (FC) in test [7] and in [8] was 0 in each case.

As to `O=C(/C=C/C=C/c1ccc2c(c1)OCO2)Nc1ccc2ncsc2c1`, the fold change (FC) in test [1] worked out at 2; in test [2] it was 0.

With `O=C(/C=C/C=C/c1ccc2c(c1)OCO2)N1CCOCC1`, the fold change (FC) in test [7] and in test [8] was 0 each time.

On to `CC(=O)Nc1ccccc1NC(=O)/C=C/C=C/c1ccc2c(c1)OCO2`, for which the fold change (FC) in test [5] was found to be 4; in test [9], 2; in [6], 2; in [10], 0.
